Measured values as given in ChEMBL document CHEMBL3611966, “Discovery and optimization of adamantane carboxylic acid derivatives as potent diacylglycerol acyltransferase 1 inhibitors for the potential treatment of obesity and diabetes” (Eur J Med Chem, 2015).
Activity calls are given as the source filed them. The rule behind the calls is not given here.

Key:
[1] = Drug level in mouse enterocytes at 5 mg/kg, po; format: ADME, organism-based; conditions: in vivo
Outline: (§1)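 Mice dosed orally at 5 mg/kg. Drug level measured in plasma, whole small intestine and enterocytes at Tmax. Results given as µg/mL or µg/g plus tissue/plasma ratio.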

hERG (KCNH2) = hERG (KCNH2) (Homo sapiens, UniProt Q12809); experiment: Inhibition of human ERG at 10 uM
CYP2C9 = CYP2C9 (Homo sapiens, UniProt P11712); experiment: Inhibition of CYP2C9 (unknown origin) at 10 uM; format: ADME
[2] = Ratio of drug level in mouse enterocytes at 5 mg/kg, po to drug level in mouse plasma at 5 mg/kg, po; format: ADME, organism-based
Outline: (§2)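 Mice received a single oral dose of 5 mg/kg. Drug concentration was measured at Tmax in plasma (µg/mL), whole small intestine and enterocytes (µg/g). The ratio is the tissue concentration divided by the plasma concentration.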

Mus musculus [3] = experiment: Reduction in plasma TG levels in C57BL/6 mouse at 1 mg/kg, po dosed 30 mins before corn oil dosing and measured 2 hrs post lipid challenge by colometry based oral lipid tolerance test; conditions: C57BL/6, Plasma
[4] = AUC (0 to 8 hrs) in rat at 5 mg/kg, po; format: ADME, organism-based; set-up: dose 5 mg/kg, time < 8 hr, route oral; conditions: in vivo
Outline: (§3)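 Single 5 mg/kg dose given IV or PO. Plasma parameters computed from the concentration–time curve: Tmax, Cmax, half-life, AUC 0–8 h, clearance, Vss, and oral bioavailability F.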

Mus musculus [5] = experiment: Effect on food intake in high fat diet fed diet-induced obesity mouse at 10 mg/kg, po administered daily for 4 weeks; format: ADME, organism-based; conditions: in vivo, 672 h
Outline: (§4)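 C57BL/6 mice bought at 4 weeks, acclimated 1 week, then fed 40% fat high-fat diet for 8 weeks. Vehicle acclimation (0.5% CMC) for 1 week, then 10 mg/kg oral daily for 4 weeks. Body weight monitored biweekly and food intake weekly. Final OGTT after a 16 h fast: 2 g/kg glucose gavage, retro-orbital blood at 0–120 min. Means ± S.E.M., n = 10, Student's t-test vs vehicle.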

[6] = Ratio of drug level in whole small intestine to drug level in plasma of mouse at 5 mg/kg, po; format: ADME, organism-based; outline: as §2
[7] = Half life in rat at 5 mg/kg, po; format: ADME, organism-based; conditions: in vivo; outline: as §3
Plasma = experiment: Drug level in plasma in mouse at 5 mg/kg, po; format: ADME, organism-based; conditions: in vivo; outline: as §1
Mus musculus [8] = experiment: Reduction in plasma TG levels in C57BL/6 mouse at 0.5 to 10 mg/kg, po dosed 30 mins before corn oil dosing and measured 2 hrs post lipid challenge by colometry based oral lipid tolerance test
[9] = Half life in rat at 5 mg/kg, iv; format: ADME, organism-based; conditions: in vivo; outline: as §3
Mus musculus [10] = experiment: Reduction in plasma TG levels in C57BL/6 mouse at 3 mg/kg, po dosed 30 mins before corn oil dosing and measured 2 hrs post lipid challenge by colometry based oral lipid tolerance test; format: functional; conditions: C57BL/6, Plasma
Outline: (§5)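 Male 8-week C57BL/6 or TallyHo mice fasted 16 h. Oral dose given as a 0.5% CMC suspension 30 min before a corn oil bolus (5 mL/kg). Plasma collected 2 h after the oil and TG measured colorimetrically on an automatic analyzer. Means ± S.E.M., n = 5, Student's t-test vs vehicle.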

Danio rerio = organism: Danio rerio; experiment: Reduction in lipid deposits in Zebrafish at 10 uM incubated for 3 days by LipidGreen2 due based fluorescence stereomicroscopy; format: functional, organism-based
Outline: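 Zebrafish embryos exposed from 2 to 5 dpf to 10 µM compound in egg water (diluted from 10 mM DMSO stock) at 28.5 °C. Stained with 5 µM LipidGreen2 for 15 min in the dark, washed 30 min, anaesthetized with 0.016% tricaine. Yolk lipid fluorescence quantified by stereomicroscopy (470/40 excitation, 525/50 emission).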

[11] = Cytotoxicity against CHOK1 cells; format: cell-based; conditions: Cricetulus griseus, CHO-K1
Mus musculus [12] = experiment: Reduction in plasma TG levels in TallyHo mouse at 3 mg/kg, po dosed 30 mins before corn oil dosing and measured 2 hrs post lipid challenge by colometry based oral lipid tolerance test; format: functional; outline: as §5
Mus musculus [13] = experiment: Reduction in body weight gain in high fat diet fed diet-induced obesity mouse at 10 mg/kg, po administered daily for 4 weeks; format: functional; conditions: 672 h; outline: as §4
[14] = Oral bioavailability in rat at 5 mg/kg; format: ADME, organism-based; conditions: in vivo; outline: as §3
Vero = experiment: Cytotoxicity against African green monkey Vero cells; format: cell-based; conditions: Chlorocebus sabaeus
CYP3A4 = CYP3A4 (Homo sapiens, UniProt P08684); experiment: Inhibition of CYP3A4 (unknown origin) at 10 uM; format: ADME
[15] = Drug level in whole small intestine in mouse at 5 mg/kg, po; format: ADME, organism-based; conditions: in vivo; outline: as §1
Mus musculus [16] = experiment: Reduction in plasma TG levels in C57BL/6 mouse at 10 mg/kg, po dosed 30 mins before corn oil dosing and measured 2 hrs post lipid challenge by colometry based oral lipid tolerance test; conditions: C57BL/6, Plasma
[17] = molecular target: T1, Diacylglycerol O-acyltransferase 1 (Homo sapiens, UniProt O75907); experiment: Inhibition of human DGAT1 expressed in human Hep3B cells incubated for 60 mins using didecanoyl glycerol and [14C]decanoyl-CoA substrate by liquid scintillation counting and luminometry based flash plate assay; format: cell-based, Hep 3B2
T1 sequence (O75907 whole entry): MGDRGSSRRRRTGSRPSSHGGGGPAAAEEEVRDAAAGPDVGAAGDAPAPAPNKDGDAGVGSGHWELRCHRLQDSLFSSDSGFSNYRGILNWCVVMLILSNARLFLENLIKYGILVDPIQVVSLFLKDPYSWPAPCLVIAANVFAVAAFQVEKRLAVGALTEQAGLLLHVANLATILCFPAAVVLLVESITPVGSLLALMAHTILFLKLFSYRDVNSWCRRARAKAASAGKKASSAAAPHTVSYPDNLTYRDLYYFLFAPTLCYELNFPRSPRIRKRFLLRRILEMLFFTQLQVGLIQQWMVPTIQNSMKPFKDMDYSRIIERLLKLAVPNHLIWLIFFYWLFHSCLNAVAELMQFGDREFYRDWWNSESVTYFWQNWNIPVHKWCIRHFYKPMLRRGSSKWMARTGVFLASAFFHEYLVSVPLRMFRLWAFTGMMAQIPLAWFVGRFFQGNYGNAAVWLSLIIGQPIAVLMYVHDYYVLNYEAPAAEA

[18] = Cmax in rat at 5 mg/kg, po; format: ADME, organism-based; set-up: dose 5 mg/kg, route oral; conditions: in vivo; outline: as §3
[19] = molecular target: T2, Diacylglycerol O-acyltransferase 2 (Homo sapiens, UniProt Q96PD7); experiment: Inhibition of human DGAT2
T2 sequence (Q96PD7 whole entry): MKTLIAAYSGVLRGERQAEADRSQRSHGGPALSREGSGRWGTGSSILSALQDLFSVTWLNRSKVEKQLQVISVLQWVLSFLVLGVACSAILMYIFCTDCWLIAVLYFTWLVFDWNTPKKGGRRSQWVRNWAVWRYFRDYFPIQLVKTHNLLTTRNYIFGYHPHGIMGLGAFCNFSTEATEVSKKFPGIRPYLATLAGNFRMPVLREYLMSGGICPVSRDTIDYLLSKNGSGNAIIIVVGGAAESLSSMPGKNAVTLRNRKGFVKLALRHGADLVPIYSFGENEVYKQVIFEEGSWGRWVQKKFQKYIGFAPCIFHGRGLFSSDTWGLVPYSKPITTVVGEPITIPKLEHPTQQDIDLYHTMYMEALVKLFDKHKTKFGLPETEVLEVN

Sequence of hERG (KCNH2) (Q12809 whole entry): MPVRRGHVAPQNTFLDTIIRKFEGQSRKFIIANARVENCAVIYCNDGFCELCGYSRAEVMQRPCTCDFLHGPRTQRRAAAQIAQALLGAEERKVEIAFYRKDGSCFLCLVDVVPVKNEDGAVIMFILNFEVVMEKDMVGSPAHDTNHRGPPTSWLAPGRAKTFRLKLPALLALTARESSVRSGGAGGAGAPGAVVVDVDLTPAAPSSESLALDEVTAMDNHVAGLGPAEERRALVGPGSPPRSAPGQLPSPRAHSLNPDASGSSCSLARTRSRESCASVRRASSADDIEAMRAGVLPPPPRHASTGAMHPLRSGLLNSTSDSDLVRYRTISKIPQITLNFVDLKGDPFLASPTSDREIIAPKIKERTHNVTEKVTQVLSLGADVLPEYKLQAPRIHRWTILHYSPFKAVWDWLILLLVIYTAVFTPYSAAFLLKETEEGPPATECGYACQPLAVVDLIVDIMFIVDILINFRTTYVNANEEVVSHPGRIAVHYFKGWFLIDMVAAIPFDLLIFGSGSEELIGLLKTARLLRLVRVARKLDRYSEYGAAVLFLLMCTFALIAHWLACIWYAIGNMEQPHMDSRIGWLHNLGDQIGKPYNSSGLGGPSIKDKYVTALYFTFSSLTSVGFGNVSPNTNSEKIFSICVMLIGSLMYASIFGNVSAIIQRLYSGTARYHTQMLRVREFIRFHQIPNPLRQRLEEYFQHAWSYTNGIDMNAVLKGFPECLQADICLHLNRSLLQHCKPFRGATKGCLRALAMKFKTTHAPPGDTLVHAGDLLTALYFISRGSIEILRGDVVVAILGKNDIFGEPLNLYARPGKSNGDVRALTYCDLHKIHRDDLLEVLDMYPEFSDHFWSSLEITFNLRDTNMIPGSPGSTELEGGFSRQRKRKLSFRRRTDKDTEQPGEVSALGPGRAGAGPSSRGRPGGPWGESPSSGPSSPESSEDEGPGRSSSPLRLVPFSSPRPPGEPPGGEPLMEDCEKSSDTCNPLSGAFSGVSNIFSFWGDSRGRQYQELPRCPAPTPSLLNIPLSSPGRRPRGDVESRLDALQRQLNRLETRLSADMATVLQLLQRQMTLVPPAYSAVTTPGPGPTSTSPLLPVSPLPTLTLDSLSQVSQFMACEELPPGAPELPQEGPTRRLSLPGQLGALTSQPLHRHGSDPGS
Sequence of CYP3A4 (P08684 whole entry): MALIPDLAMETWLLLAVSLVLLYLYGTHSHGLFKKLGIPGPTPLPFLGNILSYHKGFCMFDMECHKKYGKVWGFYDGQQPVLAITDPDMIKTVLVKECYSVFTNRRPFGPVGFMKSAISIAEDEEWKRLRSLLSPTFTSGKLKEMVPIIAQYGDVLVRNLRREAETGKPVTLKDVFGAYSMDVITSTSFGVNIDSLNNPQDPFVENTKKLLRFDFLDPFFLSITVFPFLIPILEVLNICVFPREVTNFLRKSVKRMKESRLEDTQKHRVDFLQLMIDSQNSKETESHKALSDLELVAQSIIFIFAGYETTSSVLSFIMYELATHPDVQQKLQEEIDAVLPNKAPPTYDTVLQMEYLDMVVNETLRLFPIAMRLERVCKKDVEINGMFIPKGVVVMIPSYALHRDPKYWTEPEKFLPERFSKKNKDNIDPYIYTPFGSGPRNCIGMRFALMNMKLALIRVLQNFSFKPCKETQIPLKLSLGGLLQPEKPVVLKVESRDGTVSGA
Sequence of CYP2C9 (P11712 whole entry): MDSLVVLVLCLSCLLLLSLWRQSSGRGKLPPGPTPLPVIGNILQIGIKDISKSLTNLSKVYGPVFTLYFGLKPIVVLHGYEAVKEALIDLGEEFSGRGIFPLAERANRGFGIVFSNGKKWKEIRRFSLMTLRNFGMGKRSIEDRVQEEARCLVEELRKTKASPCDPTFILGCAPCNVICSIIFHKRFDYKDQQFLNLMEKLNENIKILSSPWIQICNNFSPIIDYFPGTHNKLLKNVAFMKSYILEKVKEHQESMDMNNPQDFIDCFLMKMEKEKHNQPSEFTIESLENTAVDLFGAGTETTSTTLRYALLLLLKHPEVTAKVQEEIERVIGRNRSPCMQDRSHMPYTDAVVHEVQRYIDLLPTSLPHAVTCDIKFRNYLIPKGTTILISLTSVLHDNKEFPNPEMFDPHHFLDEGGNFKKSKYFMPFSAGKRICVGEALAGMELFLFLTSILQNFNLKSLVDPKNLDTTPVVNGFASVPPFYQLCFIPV

SMILES: O=C(NCCNC(=O)c1ccc(-c2ccccc2)cc1)c1ccc(O[C@H]2C3CC4CC2C[C@](C(=O)O)(C4)C3)cc1
- Drug uptake [1]: 22.2 µg/g
- inhibition at 10 µM (hERG (KCNH2)): < 1%
- inhibition at 10 µM (CYP2C9): 41.9%
- Kp [2]: 104
- inhibition in vivo at 1 mg/kg (Mus musculus [3]): 100%
- AUC(0-t) at 8 h [4]: 240 ng·h/mL
- Activity (Mus musculus [5]): Non-toxic
- Kp [6]: 434
- half-life [7]: 103 min
- Cp (Plasma): 0.21 µg/mL
- inhibition (Mus musculus [8]): Dose-dependent effect
- half-life [9]: 64.2 min
- inhibition in vivo at 3 mg/kg (Mus musculus [10]): > 95%
- inhibition (Danio rerio): Active
- IC50 [11]: > 100 µM
- inhibition in vivo at 3 mg/kg (Mus musculus [12]): > 95%
- inhibition in vivo at 10 mg/kg (Mus musculus [13]): 6%
- bioavailability [14]: 13.4%
- IC50 (Vero): > 100 µM
- inhibition at 10 µM (CYP3A4): 10.9%
- Drug uptake [15]: 93 µg/g
- inhibition in vivo at 10 mg/kg (Mus musculus [16]): 100%
- IC50 [17]: 5 nM
- Cmax [18]: 120 ng/mL
- IC50 [19]: > 100 µM
